Results taken from PMC3254186 (Frontiers in Pharmacology, 2011).

What was measured:
Type in all cases: cell-based
[1] = molecular target: T1, Kir3.1/3.2 (GIRK) (Homo sapiens, UniProt P48051+P48549); assay: Tl+ flux assay, mGluR8-activated GIRK in HEK-293 cells; settings: from Tl+ flux IC50 values
T1 sequence (P48549 1-501): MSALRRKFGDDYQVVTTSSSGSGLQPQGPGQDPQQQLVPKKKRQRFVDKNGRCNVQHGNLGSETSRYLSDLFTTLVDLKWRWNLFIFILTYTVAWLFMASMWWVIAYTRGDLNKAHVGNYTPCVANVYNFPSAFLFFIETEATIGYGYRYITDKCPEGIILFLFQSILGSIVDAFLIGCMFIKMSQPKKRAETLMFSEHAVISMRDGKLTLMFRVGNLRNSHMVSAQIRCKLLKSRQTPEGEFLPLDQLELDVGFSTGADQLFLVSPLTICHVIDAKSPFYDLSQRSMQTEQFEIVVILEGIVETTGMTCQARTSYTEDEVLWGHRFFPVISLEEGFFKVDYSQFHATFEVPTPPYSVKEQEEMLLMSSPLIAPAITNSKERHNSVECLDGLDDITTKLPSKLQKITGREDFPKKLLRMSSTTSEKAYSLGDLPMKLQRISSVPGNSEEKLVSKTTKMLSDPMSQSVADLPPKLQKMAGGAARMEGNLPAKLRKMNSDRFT
T1 sequence (P48051 1-423): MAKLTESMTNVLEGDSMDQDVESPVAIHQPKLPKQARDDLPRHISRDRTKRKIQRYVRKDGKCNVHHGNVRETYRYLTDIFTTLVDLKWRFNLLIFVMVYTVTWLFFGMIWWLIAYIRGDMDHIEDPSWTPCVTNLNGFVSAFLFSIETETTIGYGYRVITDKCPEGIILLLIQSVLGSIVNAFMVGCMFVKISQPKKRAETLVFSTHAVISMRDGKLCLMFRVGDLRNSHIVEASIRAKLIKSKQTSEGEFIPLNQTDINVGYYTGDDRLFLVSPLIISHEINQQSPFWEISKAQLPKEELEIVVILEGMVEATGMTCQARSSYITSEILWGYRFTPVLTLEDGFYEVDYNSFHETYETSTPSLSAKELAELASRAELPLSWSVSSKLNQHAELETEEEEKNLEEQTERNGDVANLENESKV
In short: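 mGluR8/GIRK/HEK monoclonal cells stably expressing Kir3.1/3.2, M4 receptor and rat mGlu8a, loaded with FluoZin-2. Test compound pre-incubated 20 min (1:3 serial dilutions from 10 mM DMSO stock). Tl+ buffer (12 mM Tl2SO4, pH 7.3) added with glutamate at EC80, set daily from an 11-point curve. Imaged at 1 Hz (ex 470, em 540 nm), 20–23°C. Slope taken 5–15 s post-addition, vehicle-corrected. CRC n = 3. Selectivity taken from the Tl+ flux IC50 values for GIRK and Kir1.1-S44D.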

[2] = tested on: Kir1.1; assay: Whole-cell patch clamp, Kir1.1; settings: 20 μM, n = 5
[3] = molecular target: T2, Kir3.1/3.4 (Homo sapiens, UniProt P48544+P48549); assay: Two-electrode voltage clamp in Xenopus oocytes, Kir3.1/3.4; settings: TEVC oocytes, 25 μM, mean ± SEM, n = 6
T2 sequence (P48549 1-501): T1 sequence (P48549 1-501)
T2 sequence (P48544 1-419): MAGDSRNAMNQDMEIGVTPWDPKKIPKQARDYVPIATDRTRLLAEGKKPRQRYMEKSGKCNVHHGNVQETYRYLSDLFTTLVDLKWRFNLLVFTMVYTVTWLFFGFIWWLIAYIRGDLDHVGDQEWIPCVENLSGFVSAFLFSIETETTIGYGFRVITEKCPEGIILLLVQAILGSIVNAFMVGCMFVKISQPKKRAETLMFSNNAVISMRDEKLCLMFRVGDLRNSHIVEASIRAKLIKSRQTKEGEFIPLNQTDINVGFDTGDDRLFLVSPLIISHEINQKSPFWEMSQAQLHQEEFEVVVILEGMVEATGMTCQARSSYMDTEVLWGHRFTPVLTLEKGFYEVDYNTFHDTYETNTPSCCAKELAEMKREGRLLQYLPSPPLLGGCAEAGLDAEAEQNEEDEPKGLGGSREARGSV
In short: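 Xenopus oocytes were injected with Kir3.1/3.2 or Kir3.1/3.4 cRNA and voltage-clamped with two electrodes at 20–23°C, with current at −80 mV followed over time. The bath was switched from K+-free to 90 mM K+ to activate the channel. Test compound in 90K was applied continuously at graded concentrations, then 2 mM Ba2+ was added. A final 0K switch measured leak. Time constant derived (n = 6 at 25 μM). Percent inhibition n = 4–6.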

[4] = molecular target: T3, Kir1.1 (Rattus norvegicus, UniProt P35560); assay: Two-electrode voltage clamp in Xenopus oocytes, Kir1.1
T3 sequence (P35560 1-391): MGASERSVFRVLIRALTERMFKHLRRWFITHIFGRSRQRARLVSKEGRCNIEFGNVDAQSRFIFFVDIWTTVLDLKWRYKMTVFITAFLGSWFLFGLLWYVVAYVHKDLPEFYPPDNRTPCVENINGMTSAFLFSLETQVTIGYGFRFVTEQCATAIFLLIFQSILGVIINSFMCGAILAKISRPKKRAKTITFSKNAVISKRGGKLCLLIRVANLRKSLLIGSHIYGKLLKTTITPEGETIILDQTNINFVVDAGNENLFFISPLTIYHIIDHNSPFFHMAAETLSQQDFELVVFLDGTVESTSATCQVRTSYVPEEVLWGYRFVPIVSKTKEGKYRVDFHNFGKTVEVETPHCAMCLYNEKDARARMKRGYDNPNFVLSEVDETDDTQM
In short: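 Stage V–VI Xenopus oocytes were defolliculated with 1 mg/mL collagenase and injected with 0.5–10 ng cRNA. They were kept at 16°C in modified L-15 for 24–72 h. Two-electrode voltage clamp at 20–23°C: held at −75 mV and stepped to −120 mV for 200 ms every 5 s, with current at −120 mV tracked over time. Test compound (50 μM) was perfused, then 2 mM Ba2+. Time constant of inhibition derived.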

Structure (SMILES): Cc1ccc(OCC(O)Cn2c(=N)n(Cc3ccccc3)c3ccccc32)cc1 (centres unmarked) [Compound 1, 1-(3-benzyl-2-imino-2,3-dihydro-1H-benzo[d]imidazol-1-yl)-3-(p-tolyloxy)propan-2-ol]
- selectivity for GIRK over Kir1.1 [1]: 10 fold
- inhibition of Kir1.1 [2]: 49.5 ± 0.03%
- time constant (τ) for inhibition of Kir3.1/3.4 currents [3]: 27 ± 5 s
- time constant of Kir1.1 inhibition ([4]; TEVC oocytes, 50 μM, n = 8): 95 ± 15 s
- inhibition at 50 µM ([4]; read-out: inhibition of Kir1.1): 4.3 ± 1.7%
